# Screening data deposited in PubChem BioAssay by several laboratories.
# Most compounds without a hit are left out; they make up all but 7.4% or so of the library.
# JNK3 blocker = JNK3 (human) kinase inhibition | P53779 | purified JNK3 kinase activity, HTS | inhibition, % at 8 µM | 60,000 compounds, 0.61% hits; in the data active means inhibition above about 17%;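 further: 0% = DMSO and 100% = reference inhibitor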
# S1P1 ag pot = agonists and agonism potentiators of human S1P1 receptor | activation, % at 9.5 µM | 56,000 compounds, 0.57% hits | P21453 | S1P1 CRE-bla cells, forskolin, beta-lactamase FRET, potentiator mode; S1P1 agonist co-added at EC20, 2 nM; 100% = saturating reference agonist, 0% = basal;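 active means activation above a cutoff set at the mean activation of all tested compounds plus 3 SD, cut at about 54% in these data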;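 further: forskolin at 4 µM as EC80 and the EC20 agonist is SEW2871; 100% = SEW2871 at its EC100 plus forskolin at EC80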
# Target sequence (P21453 whole entry, looked up): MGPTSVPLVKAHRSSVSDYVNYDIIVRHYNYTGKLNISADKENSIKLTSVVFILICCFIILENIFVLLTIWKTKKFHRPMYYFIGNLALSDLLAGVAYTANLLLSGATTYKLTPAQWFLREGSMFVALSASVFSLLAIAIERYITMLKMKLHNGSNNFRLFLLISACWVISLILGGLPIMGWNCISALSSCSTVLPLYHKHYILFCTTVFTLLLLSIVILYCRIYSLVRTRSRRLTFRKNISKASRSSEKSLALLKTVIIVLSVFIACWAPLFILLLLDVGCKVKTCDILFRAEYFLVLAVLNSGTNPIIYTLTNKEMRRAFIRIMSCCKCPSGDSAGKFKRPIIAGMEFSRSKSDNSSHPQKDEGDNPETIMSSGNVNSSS
# M1 ag = agonists of M1 muscarinic receptor | CHO-M1 cells, Fluo-4 calcium fluorescence, agonist mode; stronger effect = higher value | B-score at 10 µM | 64,000 compounds, 3% hits | AID 626;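 active means fluorescence rise, raw or as B-score row- and column-corrected plate score, outside the 99.7% band of its plate's samples, either direction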
# S1P3 ag = activates the human S1P3 receptor. Q99500. S1P3 NFAT-BLA reporter cells, agonism, FRET ratio; relative to 1 µM S1P, basal subtracted. activation, % at 4.5 µM. 60,000 compounds, 0.1% hits. AID 373;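 active means activation above the screen-wide mean plus 3 SD, cut at about 4.5% in these data, passing the limit was not always enough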
#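 Assay system: stable CHO line with human S1P3, Gα16, NFAT-BLA reporter; Detection: FRET β-lactamase substrate fluorescence, excitation 405 nm, 460/535 nm emission ratio, background-subtracted; Read-out: percent activation versus median 1 µM S1P response, basal-subtracted, per plate; Incubation: cells plated overnight, compound 4 h 37 °C, substrate 2 h RT.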
# Jurkat tox 60K = cytotoxic compounds reducing Jurkat cell viability; Jurkat E6.1 viability, ATP luminescence, 48 h; inhibition, % at 4 µM; 56,000 compounds, 1.2% hits; AID 463;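 active means inhibition above the mean inhibition of all tested compounds plus 3 SD, cut at about 28% in these data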
# M1 antag = antagonists of rat M1 muscarinic receptor; CHO-M1 cells, Fluo-4 calcium, ACh EC80 antagonist mode; stronger effect = lower value; P08482; B-score at 10 µM; 64,000 compounds, 3.4% hits;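 active means calcium fluorescence response, raw or row-and-column corrected B-score, differing from the plate sample mean either way at a set confidence level, mostly lower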
# M1 ag confirm = confirmation of rat M1 muscarinic receptor agonists. shares compounds with M1 ag. CHO-M1 cells, Fluo-4 calcium fluorescence, agonist mode; actives lie on both sides. fluorescence change (max-min) at 10 µM. 1,700 compounds, 19% hits;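 active means fluorescence change differs from the solvent-only DMSO control mean at a set confidence level in both duplicate runs; inconclusive means differs from solvent-only control mean in just one of two runs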;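 further: an EC20 dose of acetylcholine follows compound addition during the same imaging run; raw fluorescence intensity difference in instrument units with no normalization to controls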
# M4 agonist ctr = counter-screen for M1 agonists: activity at rat M4 receptor. shares compounds with M1 ag. 1,700 compounds, 9% hits. fluorescence change (max-min) at 10 µM. CHO M4/Gqi5 cells, Fluo-4 calcium fluorescence, agonist mode; actives lie on both sides. AID 1741;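 active means fluorescence change differing from the plate's solvent-only control wells at 99.7% confidence in both duplicates, whether higher or lower; inconclusive means differs from solvent controls in only one of two duplicates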
# Starred values were filed as active, the others as inactive; u = inconclusive; x = not tested or not shown.
SMILES,JNK3 blocker,S1P1 ag pot,M1 ag,S1P3 ag,Jurkat tox 60K,M1 antag,M1 ag confirm,M4 agonist ctr
CN(C)S(=O)(=O)c1ccc(C(=O)OCC(=O)c2ccc(OC(F)F)cc2OC(F)F)cc1,-1,0,0.86,-1,-2,-0.34,x,x
O=C1N2c3ccccc3CCc3cccc(c32)C1(O)C(F)(F)F (stereo not drawn),-6,-4,-1.5,0,5,0.27,x,x
Cc1cn(-c2ccc(Br)cc2)[nH]c1=O,2,-9,2.1*,0,-5,0.75,-18,u
COc1ccc(CCN(Cc2cccs2)S(=O)(=O)c2ccc(-n3cnnn3)cc2)cc1OC,2,4,4.5*,0,7,-0.32,u,-66*
Cc1cc(C(=O)CSc2nnnn2-c2ccc(O)cc2)c(C)n1Cc1ccc2c(c1)OCO2,0,61*,x,0,1,x,x,x
COc1ccc2cc(CN(CC3COCCO3)S(=O)(=O)c3ccccc3)c(=O)[nH]c2c1 (stereo not drawn),2,-2,0.0011,-1,7,0.11,x,x
Cc1csc(Sc2nc3c(c(=O)[nH]c(=O)n3C)n2Cc2ccccc2Cl)n1,-1,20,-0.19,-1,7,-0.0035,x,x
Nc1cc(N)cc(-c2nc3ccccc3o2)c1,-10,-26,0.5,0,-3,0.012,x,x
O=C(Nc1ccccc1C(=O)NCc1ccco1)c1ccco1,-3,-83,0.43,-1,-5,-0.086,x,x
CCC(CO)NCc1ccc2c(c1)n(C)c(=O)n2C (stereo not drawn),0,-12,x,-1,-6,x,x,x
O=C(c1oc(=O)c2ccccc2c1-c1ccccc1)N1CCC(O)CC1,-10,-20,-0.53,0,-6,-0.19,x,x
C=CCOC(=O)C1=C(C)OC(N)=C(C#N)C1c1ccoc1 (stereo not drawn),3,14,21*,-4,x,0.74,12,0.98
Cc1[nH]nc2c1C1(CCN(C(=O)c3ccccc3)CC1)C(C#N)=C(N)O2,-5,1,23*,0,-2,0.16,-12,-29
CN(C)c1ccc(/C=C/C(O)=C2/C(=O)N(C)C3(C)CC2c2ccccc2O3)cc1 (stereo not drawn),-3,-6,28*,-1,12,0.17,232*,229*
O=C(CCCN1CCOCC1)c1ccc2c(c1)OCCO2,-1,6,-0.066,0,6,-1.7,x,x
O=C(COC(=O)CCc1c[nH]c(=O)[nH]1)Nc1cccc(Cl)c1,0,-1,5.2*,-1,-2,-0.03,10,-12
COc1ccccc1Nc1cc(C(=O)NCCCN2CCOCC2)c2ccccc2n1,6,-9,1.5,0,-3,-0.38,x,x
CCOC(=O)Nc1ccc2c(c1)Nc1ccccc1S2,1,29,0.19,-2,12,0.21,x,x
Cc1cc(C)c2c(=O)n(CC(=O)N3CCC(N4CCCCC4)CC3)sc2n1,-8,-9,-1.2,-1,12,-2.4,x,x
COc1ccc(S(=O)(=O)N(Cc2cc3ccc(OC)cc3[nH]c2=O)CC2COCCO2)cc1 (stereo not drawn),2,-21,4.9*,-1,8,-0.19,-12,u
O=C(CN1C(=O)C2CC=CCC2C1=O)Nc1ccc(-c2nnc3n2CCCCC3)cc1 (stereo not drawn),2,-10,1.4,1,-3,0.67,x,x
O=C(O)CSc1nnc(CNc2ccccc2Cl)n1-c1ccccc1,-3,0,84*,-2,2,3*,u,-66
COc1ccc(C2N3CC4(C)CN2CC(C)(C3)C4)cc1OC (stereo not drawn),x,x,-3.1*,x,x,0.47,-14,-65*
CCn1c(=O)cc(OCC(=O)Nc2ccccc2C#N)c2ccccc21,6,-40,2.2*,0,-16,-1.1,u,-43
CCCCNc1ncnc2c1cnn2-c1ccccc1,6,x,0.81,0,90*,0.25,x,x
SMILES,JNK3 blocker,S1P1 ag pot,M1 ag,S1P3 ag,Jurkat tox 60K,M1 antag,M1 ag confirm,M4 agonist ctr
CCN=C(NCC)SC1CC(=O)N(c2cccc(OC)c2)C1=O (stereo not drawn),4,x,2.2,-1,2,-0.51,x,x
N#Cc1c(-c2cccs2)cc(-c2cccnc2)nc1N,10,-16,2.8*,-1,10,0.69,u,-49
Cc1ccc(Cn2nnnc2CN2CCC(O)(c3ccccc3F)CC2)cc1,x,x,-0.56,x,x,-0.14,x,x
CCCc1cc(=O)[nH]c(Nc2ccc(OC)c(Cl)c2)n1,1,12,-0.43,-2,1,0.44,x,x
O=C(NCC1CCCO1)C1CCC(CNS(=O)(=O)c2ccccc2)CC1 (stereo not drawn),-3,-14,-1.1,0,-3,-0.99,x,x
O=C(CSc1nc(-c2ccco2)cc(C(F)(F)F)n1)N1CCCc2ccccc21,-5,8,0.21,0,-2,0.71,x,x
O=C(CCCN1C(=O)c2ccccc2C1=O)Nc1ccccc1C(=O)N1CCOCC1,1,-15,2.3*,-1,6,0.68,-19,-31
Cc1ccc(C)c(S(=O)(=O)NC(CCC(N)=O)C(=O)O)c1 (stereo not drawn),x,x,-0.25,x,x,-0.044,x,x
CCOC(=O)C1CCCN(C(=O)CN2CCN(Cc3ccc(Cl)cc3)C2=O)C1 (stereo not drawn),x,x,23*,x,x,-0.44,202*,-51
CC(=O)c1cc2c(cc1NC(=O)Nc1cccc(Cl)c1)OCCO2,2,8,19*,-1,-2,0.076,42,18
CS(=O)(=O)N(CC(=O)N1CCOCC1)c1ccc2c(c1)OCO2,-5,-4,-0.072,0,-4,-0.23,x,x
COc1ccc(-c2nnc3ccc(SCC(=O)N4CCCCC4)nn23)cc1OC,0,-26,-3.5*,0,1,0.049,-6.7,-30
CCOc1cc(C)nc(NCCc2ccc(OC)c(OC)c2)n1,6,-10,0.04,-1,0,0.2,x,x
COC(=O)c1ccc(COC(=O)C23CC4CC(CC(O)(C4)C2)C3)o1,-3,-71,-0.21,-1,-2,-0.27,x,x
CCOC(=O)c1cn(-c2ccccc2)nc1-c1ccncc1,4,-24,2.2*,0,4,-0.24,u,u
Cc1ccc(-c2noc(CCC(=O)Nc3cccc(C#N)c3)n2)cc1,3,-34,3.5*,-1,4,-1.2,-9.5,-17
